The values that follow come from ChEMBL document CHEMBL1275293, “Aqua mediated synthesis of 2-amino-6-benzothiazol-2-ylsulfanyl-chromenes and its in vitro study, explanation of the structure-activity relationships (SARs) as antibacterial agent” (2010).

Common to all, as to assay type: functional
One experiment deals with Pseudomonas aeruginosa. Description: Antimicrobial activity against Pseudomonas aeruginosa by broth microdilution method. In a few lines: (§1)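 Broth microdilution MIC following the NCCLS standard protocol, run in 96-well plates with 0.2 ml Mueller Hinton broth per well. Compounds were serially doubled from 0.5 to […] μg/ml, with ampicillin as reference. Inoculum was set to McFarland 0.5 turbidity, then diluted to about 5 × 10^5 cfu/ml per well. Plates included broth+inoculum and broth-only controls and were incubated overnight at 37 °C.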

In experiment [1] the test system is Staphylococcus epidermidis. Briefly: Antimicrobial activity against Staphylococcus epidermidis by broth microdilution method. In short, it runs like this: as §1
The next experiment has as its system Escherichia coli. Description: Antimicrobial activity against Escherichia coli by broth microdilution method. In a few lines: as §1
For a further experiment, the system named is Staphylococcus aureus. Briefly: Antimicrobial activity against Staphylococcus aureus by broth microdilution method. In short, it runs like this:
as §1

In brackets after ≈: the same amount, converted by molar mass.

In the case of `COc1ccc(C2C(C#N)=C(N)Oc3ccc(Sc4nc5ccccc5s4)cc32)cc1` (stereo not given), the MIC came to 2 µg/mL (≈ 4.51 µM) against Pseudomonas aeruginosa, 16 µg/mL (≈ 36.1 µM) in experiment [1], 32 µg/mL (≈ 72.1 µM) against Escherichia coli and 8 µg/mL (≈ 18 µM) in the experiment on Staphylococcus aureus.
For `CCOC(=O)C1=C(N)Oc2ccc(Sc3nc4cc(OC)ccc4[nH]3)cc2C1c1cccs1` (stereo not given), in that order: 125 µg/mL (≈ 261 µM), 125 µg/mL (≈ 261 µM), 125 µg/mL (≈ 261 µM) and 125 µg/mL (≈ 261 µM).
For `N#CC1=C(N)Oc2ccc(Sc3nc4ccccc4s3)cc2C1c1ccc2c(c1)OCO2` (stereo not given), in that order: 8 µg/mL (≈ 17.5 µM), 4 µg/mL (≈ 8.74 µM), 1 µg/mL (≈ 2.19 µM) and 8 µg/mL (≈ 17.5 µM).
Take `CCOC(=O)C1=C(N)Oc2ccc(Sc3nc4ccccc4[nH]3)cc2C1c1cccc([N+](=O)[O-])c1` (stereo not given): the MIC against Pseudomonas aeruginosa is 32 µg/mL (≈ 65.5 µM); in experiment [1] it was 64 µg/mL (≈ 131 µM); against Escherichia coli it was 32 µg/mL (≈ 65.5 µM); in the experiment on Staphylococcus aureus, 64 µg/mL (≈ 131 µM).
For `CCOC(=O)C1=C(N)Oc2ccc(Sc3nc4cc(OC)ccc4[nH]3)cc2C1c1ccc(Cl)cc1` (stereo not given), the MIC worked out at 64 µg/mL (≈ 126 µM) against Pseudomonas aeruginosa, 64 µg/mL (≈ 126 µM) in experiment [1], 64 µg/mL (≈ 126 µM) in the experiment on Escherichia coli and 32 µg/mL (≈ 63 µM) against Staphylococcus aureus.
As for `COc1ccc2[nH]c(Sc3ccc4c(c3)C(c3ccc([N+](=O)[O-])cc3)C(C#N)=C(N)O4)nc2c1` (stereo not given), the MIC with Pseudomonas aeruginosa came to 8 µg/mL (≈ 17 µM); in experiment [1] it was 16 µg/mL (≈ 33.9 µM); against Escherichia coli, 16 µg/mL (≈ 33.9 µM); with Staphylococcus aureus it was 16 µg/mL (≈ 33.9 µM).
For the compound `CCOC(=O)C1=C(N)Oc2ccc(Sc3nc4cc(OC)ccc4[nH]3)cc2C1c1ccc2c(c1)OCO2` (stereo not given), the MIC (against Pseudomonas aeruginosa; in experiment [1]; with Escherichia coli; with Staphylococcus aureus) was 125 µg/mL (≈ 242 µM) each time.
With `CCOC(=O)C1=C(N)Oc2ccc(Sc3nc4ccccc4[nH]3)cc2C1c1ccc([N+](=O)[O-])cc1` (stereo not given), the minimal inhibitory concentration (MIC) against Pseudomonas aeruginosa came out at 8 µg/mL (≈ 16.4 µM); in experiment [1] it was 32 µg/mL (≈ 65.5 µM); with Escherichia coli it was 16 µg/mL (≈ 32.8 µM); with Staphylococcus aureus, 16 µg/mL (≈ 32.8 µM).
For the compound `N#CC1=C(N)Oc2ccc(Sc3nc4ccccc4s3)cc2C1c1c[nH]c2ccccc12` (stereo not given), the MIC in the experiment on Pseudomonas aeruginosa worked out at 16 µg/mL (≈ 35.4 µM); in experiment [1] it was 32 µg/mL (≈ 70.7 µM); with Escherichia coli, 0.5 µg/mL (≈ 1.1 µM); in the experiment with Staphylococcus aureus it was 2 µg/mL (≈ 4.42 µM).
For `CCOC(=O)C1=C(N)Oc2ccc(Sc3nc4cc(OC)ccc4[nH]3)cc2C1c1ccc([N+](=O)[O-])cc1` (stereo not given), in that order: 32 µg/mL (≈ 61.7 µM), 64 µg/mL (≈ 123 µM), 64 µg/mL (≈ 123 µM) and 64 µg/mL (≈ 123 µM).
For `N#CC1=C(N)Oc2ccc(Sc3nc4ccccc4s3)cc2C1c1ccc(Cl)cc1` (stereo not given), in that order: 16 µg/mL (≈ 35.7 µM), 32 µg/mL (≈ 71.4 µM), 32 µg/mL (≈ 71.4 µM) and 4 µg/mL (≈ 8.93 µM).
Regarding `N#CC1=C(N)Oc2ccc(Sc3nc4ccccc4[nH]3)cc2C1c1ccc(Cl)cc1` (stereo not given), the MIC (in the experiment on Pseudomonas aeruginosa; in experiment [1]; in the experiment on Escherichia coli; in the experiment with Staphylococcus aureus) was 16 µg/mL (≈ 37.1 µM) each time.
As to `CCOC(=O)C1=C(N)Oc2ccc(Sc3nc4ccccc4[nH]3)cc2C1c1cccs1` (stereo not given), the MIC (against Pseudomonas aeruginosa; in experiment [1]; with Escherichia coli; with Staphylococcus aureus) was 125 µg/mL (≈ 278 µM) each time.
Regarding `N#CC1=C(N)Oc2ccc(Sc3nc4ccccc4s3)cc2C1c1ccc2ccccc2c1` (stereo not given), the minimum inhibitory concentration (MIC) against Pseudomonas aeruginosa amounted to 8 µg/mL (≈ 17.3 µM); in experiment [1], 32 µg/mL (≈ 69 µM); against Escherichia coli, 16 µg/mL (≈ 34.5 µM); in the experiment on Staphylococcus aureus it was 16 µg/mL (≈ 34.5 µM).
Take `CCOC(=O)C1=C(N)Oc2ccc(Sc3nc4ccccc4[nH]3)cc2C1c1ccc(Cl)cc1` (stereo not given): the minimal inhibitory concentration (MIC) against Pseudomonas aeruginosa was 8 µg/mL (≈ 16.7 µM); in experiment [1] it was 64 µg/mL (≈ 134 µM); in the experiment with Escherichia coli, 64 µg/mL (≈ 134 µM); in the experiment with Staphylococcus aureus, 32 µg/mL (≈ 66.9 µM).
On to `N#CC1=C(N)Oc2ccc(Sc3nc4ccccc4s3)cc2C1c1ccccc1` (stereo not given), for which the MIC with Pseudomonas aeruginosa worked out at 32 µg/mL (≈ 77.4 µM); in experiment [1] it was 8 µg/mL (≈ 19.3 µM); against Escherichia coli, 16 µg/mL (≈ 38.7 µM); in the experiment on Staphylococcus aureus, 4 µg/mL (≈ 9.67 µM).
As to `COc1ccc2[nH]c(Sc3ccc4c(c3)C(c3cccs3)C(C#N)=C(N)O4)nc2c1` (stereo not given), the MIC with Pseudomonas aeruginosa was 125 µg/mL (≈ 289 µM); in experiment [1], 250 µg/mL (≈ 578 µM); in the experiment with Escherichia coli, 125 µg/mL (≈ 289 µM); in the experiment on Staphylococcus aureus, 250 µg/mL (≈ 578 µM).
For `N#CC1=C(N)Oc2ccc(Sc3nc4ccccc4s3)cc2C1c1cc2ccccc2nc1Cl` (stereo not given), the MIC in the experiment with Pseudomonas aeruginosa was determined as 16 µg/mL (≈ 32.1 µM); in experiment [1], 64 µg/mL (≈ 128 µM); against Escherichia coli it was 16 µg/mL (≈ 32.1 µM); in the experiment with Staphylococcus aureus it was 16 µg/mL (≈ 32.1 µM).
On to `N#CC1=C(N)Oc2ccc(Sc3nc4ccccc4s3)cc2C1c1cccs1` (stereo not given), for which the MIC was determined as 32 µg/mL (≈ 76.3 µM) against Pseudomonas aeruginosa, 64 µg/mL (≈ 153 µM) in experiment [1], 2 µg/mL (≈ 4.77 µM) against Escherichia coli and 2 µg/mL (≈ 4.77 µM) against Staphylococcus aureus.
`CCOC(=O)C1=C(N)Oc2ccc(Sc3nc4cc(OC)ccc4[nH]3)cc2C1c1cccc([N+](=O)[O-])c1` (stereo not given): the MIC (in the experiment with Pseudomonas aeruginosa; in experiment [1]; in the experiment with Escherichia coli; in the experiment on Staphylococcus aureus) was 125 µg/mL (≈ 241 µM) each time.
